Measurements pooled from the literature.
Protocols differ between the studies behind these lines.
Cell line: HepG2
Read-out: cell growth or viability

Compound	test	conditions	endpoint	result
CN1CCN(C/C=N/NC(=O)Nc2cc3c(Nc4ccc(F)c(Cl)c4)ncnc3cc2O[C@H]2CCOC2)CC1	MTT	72 h	IC50	3.28 µM
CCOC(=O)c1ccc(-n2c(N)c(C#N)c(CC#N)c(C#N)c2=O)cc1	MTT	6.25 µM, 24 h	viability	71.8%
O=C(CN1C(=O)/C(=C/c2ccco2)SC1=S)Nc1ccccc1	MTT	10 µM	inhibition	18.6%
CCn1cc(-c2ccccn2)c(=O)c2cc(F)c(N3CCC(C)CC3)cc21	ATP luminescence	48 h	EC50	> 40 µM
Cc1ccc2nc(-c3cccc([N+](=O)[O-])c3)[nH]c2c1	MTT	48 h	IC50	71.4 µM
COc1cccc(NC(=O)CN2C(=O)/C(=C/c3ccc(F)cc3)SC2=S)c1	MTT	10 µM	inhibition	10.2%
CCOC(=O)c1ccc(N2C(N)=C(C#N)C3(C(=O)Nc4ccccc43)C(C#N)=C2O)cc1 (stereo not drawn)	MTT	1.56 µM, 24 h	viability	94.2%
COc1ccc(NC(=O)c2c(Nc3ccccc3)sc(C(=O)NN=Cc3ccccc3)c2NC(C)=O)cc1	SRB	1 nM, 48 h	viability	99.3%
Cc1ccc2nc(-c3ccccc3Cl)[nH]c2c1	MTT	48 h	IC50	95.6 µM
COc1ccc(NC(=O)c2c(Nc3ccccc3)sc(C#N)c2NC(=O)CNc2ccccc2)cc1	SRB	10 nM, 48 h	viability	90.3%
CCOc1ccc(-c2nc3ccccc3n2Cc2ccccc2)cc1	MTT	–	IC50	33.8 µM
CCOC(=O)c1ccc(-n2c(C)cc(C)c(C#N)c2=O)cc1	MTT	25 µM, 24 h	viability	64.7%
CCNC(=O)c1cn(CC)c2cc(N3CCC(C)CC3)c(F)cc2c1=O	ATP luminescence	48 h	EC50	> 40 µM
CC(=O)Nc1cccc(-n2c(=O)n(C3CC3)c(=O)c3c(Nc4ccc(I)cc4F)n(C)c(=O)c(C)c32)c1	resazurin	50 nM, 72 h	viability	43.3%
COc1ccc(NC(=O)c2c(Nc3ccccc3)sc(C#N)c2NC(=O)CNc2ccc(OC)c(OC)c2)cc1	SRB	1 µM, 48 h	viability	83.7%
Cc1cc(=O)oc2ccc(-c3cc(-c4ccccc4)nc(N)n3)c(O)c12	MTT	8 µg/mL, 72 h	inhibition	0%
COc1ccc(NC(=O)c2c(Nc3ccccc3)sc(C#N)c2NC(=O)CNc2ccc(Br)cc2)cc1	SRB	10 nM, 48 h	viability	89.6%
Cc1cc(Nc2ccc(C(=O)N/N=C/c3cc4ccccc4[nH]3)cc2)c2cccc(O)c2n1	MTT	20 µM	inhibition	54.1%
COc1ccc(NC(=O)c2c(Nc3ccccc3)sc(C#N)c2NC(=O)CNc2ccc(C)cc2)cc1	SRB	0.1 µM, 48 h	viability	81.2%
CCOC(=O)c1ccc(NC(=O)C2=C3C(=Nc4ccccc43)NC2=O)cc1	MTT	25 µM, 24 h	viability	56.3%
COc1ccc(NC(=O)c2c(Nc3ccccc3)sc(C#N)c2NC(=O)CNc2ccccc2[N+](=O)[O-])cc1	SRB	0.1 µM, 48 h	viability	88.3%
Cc1cc(=O)oc2ccc(-c3cc(-c4cccc(Cl)c4)nc(N)n3)c(O)c12	MTT	2 µg/mL, 72 h	inhibition	0%
CCOc1cc(-c2nc3ccc(C)cc3[nH]2)ccc1O	MTT	48 h	IC50	77.1 µM
COc1ccc(NC(=O)c2c(Nc3ccccc3)sc(C#N)c2NC(=O)CNc2ccc(O)cc2)cc1	SRB	10 nM, 48 h	viability	92.1%
